Reference: publication PMC4857762 (Journal of pharmaceutical sciences, 2016)

Experiments:
[1] = given as the ethyl ester prodrug oseltamivir; cited from earlier work
[2] = test system: Wild-type mice intestinal tissue homogenates; conditions: mouse, tissue homogenate, pH 6
[3] = test system: Caco-2 cell monolayers; experiment: Transepithelial transport across Caco-2 cell monolayers; conditions: AP-BL
[4] = test system: Caco-2 cells; experiment: Intracellular accumulation into Caco-2 cells after transport study; format: in vitro ADME, Human; conditions: Caco-2 cell lysate after 2 h transport study with the prodrug
[5] = target: T1, hPEPT1 (Homo sapiens, UniProt P46059); experiment: Uptake in Xenopus laevis oocytes expressing hPEPT1; format: cell-based; conditions: 50 μM, pH 6.0, 30 min, room temperature
T1 sequence (P46059 1-708): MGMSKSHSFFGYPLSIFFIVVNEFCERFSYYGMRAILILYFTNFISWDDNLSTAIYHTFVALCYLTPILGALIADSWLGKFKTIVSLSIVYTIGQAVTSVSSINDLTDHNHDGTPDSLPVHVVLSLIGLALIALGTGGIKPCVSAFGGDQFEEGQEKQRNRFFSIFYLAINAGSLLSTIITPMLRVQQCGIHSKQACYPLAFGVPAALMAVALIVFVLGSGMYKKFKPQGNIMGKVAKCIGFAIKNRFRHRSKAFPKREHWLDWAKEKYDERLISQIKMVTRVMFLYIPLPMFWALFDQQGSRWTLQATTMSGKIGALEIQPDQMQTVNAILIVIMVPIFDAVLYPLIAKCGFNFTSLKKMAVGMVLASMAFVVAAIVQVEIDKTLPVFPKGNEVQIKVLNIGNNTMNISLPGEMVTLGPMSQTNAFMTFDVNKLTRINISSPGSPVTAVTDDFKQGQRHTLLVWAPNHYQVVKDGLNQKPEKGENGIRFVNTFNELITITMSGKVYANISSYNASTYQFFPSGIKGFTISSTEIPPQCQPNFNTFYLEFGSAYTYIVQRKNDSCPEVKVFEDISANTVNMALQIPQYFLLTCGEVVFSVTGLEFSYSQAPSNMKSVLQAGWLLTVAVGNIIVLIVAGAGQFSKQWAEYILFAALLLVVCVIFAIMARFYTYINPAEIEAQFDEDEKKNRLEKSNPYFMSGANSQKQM
Summary of the method: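 Oocytes injected with hPEPT1 cRNA, with water-injected oocytes as controls. Uptake at room temperature, pH 6.0, in modified Barth's solution (96 mM NaCl, 10 mM HEPES), 50 μM for 30 min; time course up to 3 h; 50–5000 μM for 3 h. Gly-Sar (1, 20 mM) competition expressed as % of uptake without Gly-Sar. Mean ± SEM, 8–13 experiments.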

[6] = test system: HepG2 cell homogenates; experiment: Hydrolysis in HepG2 cell homogenates; format: in vitro ADME, human; conditions: HepG2 Cell homogenates (pH 6.0), 500 μg/mL protein, 37 °C
[7] = test system: pancreatin; experiment: Hydrolysis in buffers / SIF with pancreatin; format: in vitro ADME
[8] = test system: Caco-2 cell homogenates; experiment: Hydrolysis in Caco-2 cell homogenates; format: in vitro ADME, Human; conditions: Caco-2 Cell homogenates (pH 6.0), 500 μg/mL protein, 37 °C
[9] = test system: BPHL knock-out mice intestinal tissue homogenates; conditions: mouse, tissue homogenate, pH 6
[10] = test system: mouse jejunum; experiment: In situ single-pass intestinal perfusion; conditions: mouse proximal jejunum, 0.1 mM, pH 6.0
[11] = target: pepsin (Sus scrofa, UniProt P00791); experiment: Hydrolysis in pH 1.2 SGF with pepsin; format: in vitro ADME; conditions: 37 °C, stable = no decrease in area by HPLC after 2 h
[12] = Chemical stability in buffers at 37 °C
[13] = in vitro; conditions: male, mouse, tissue homogenate, pH 6
[14] = in vitro; conditions: male, BPHL knock-out, mouse, tissue homogenate, pH 6
[15] = In situ single-pass intestinal perfusion; conditions: male, BALB/c, mouse, other: in situ single-pass intestinal (jejunal) perfusion, pH 6

Sequence of pepsin (P00791 60-385): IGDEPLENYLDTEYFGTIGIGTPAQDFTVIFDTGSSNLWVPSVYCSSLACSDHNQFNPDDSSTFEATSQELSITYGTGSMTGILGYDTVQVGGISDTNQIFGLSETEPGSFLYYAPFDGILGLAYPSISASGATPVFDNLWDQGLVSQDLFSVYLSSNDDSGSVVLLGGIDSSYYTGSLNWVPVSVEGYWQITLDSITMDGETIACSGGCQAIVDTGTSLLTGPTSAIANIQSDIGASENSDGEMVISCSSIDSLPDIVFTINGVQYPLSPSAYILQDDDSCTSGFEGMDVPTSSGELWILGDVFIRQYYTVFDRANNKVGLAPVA

SMILES: CCC(CC)O[C@@H]1C=C(C(=O)O)C[C@H](N)[C@H]1NC(C)=O [oseltamivir carboxylate]
- Oral bioavailability [1]: about 80%

SMILES: CCC(CC)O[C@@H]1C=C(C(=O)O)C[C@H](NC(=N)N)[C@H]1NC(C)=O [GOC]
- Half-life (t1/2) [2]: stable ^b
- Apparent permeability (Papp) ([3]; apical pH 6.0 / basolateral pH 7.4, 37 °C): 7.98±4.61 x 10^−7 cm/s
- Amount in cells (share of accumulated species after GOC-ISP-Val transport study) [4]: 49.2%
- Uptake in hPEPT1 cRNA-injected oocytes versus water-injected control oocytes [5]: no increase in uptake
- Half-life (t1/2) [6]: stable ^b
- Half-life (t1/2) ([7]; pH 4.5 Acetate buffer with pancreatin): stable ^b
- Half-life (t1/2) ([7]; pH 5.5 Acetate buffer with pancreatin): stable ^b
- Half-life (t1/2) ([7]; pH 6.0 MES buffer with pancreatin): stable ^b
- Half-life (t1/2) ([7]; pH 6.8 SIF with pancreatin): stable ^b
- Half-life (t1/2) [8]: stable ^b
- Half-life (t1/2) [9]: stable ^b
- Effective permeability (Peff) [10]: approximately zero
- Half-life (t1/2) [11]: stable ^b
- Half-life (t1/2) ([12]; pH 1.2 SGF without pepsin, 0.2 mM, stable = no decrease in area by HPLC after 2 h): stable ^b
- Half-life (t1/2) ([12]; pH 4.5 Acetate buffer): stable ^b
- Half-life (t1/2) ([12]; pH 5.5 Acetate buffer): stable ^b
- Half-life (t1/2) ([12]; pH 6.0 MES buffer): stable ^b
- Half-life (t1/2) ([12]; pH 7.4 Phosphate buffer): stable ^b

SMILES: CC(C)[C@H](N)C(=O)OCCOCn1cnc2c(=O)[nH]c(N)nc21 [valacyclovir]
- half-life [13]: 1.58 h
- half-life [14]: 3.12 h

SMILES: COCCc1ccc(OCC(O)CNC(C)C)cc1 (centres unmarked) [metoprolol]
- Papp relative to that of the prodrug GOC-ISP-Val ([3]; 0.2 mM): 1.7 times higher
- Papp at 1.5 h, 0.1 mM [15]: 53.8 ± 16.8 ×10⁻⁶ cm/s
